Published values from different studies.
Each line is one published result; the experiments were not run side by side.
Target: MAP/microtubule affinity-regulating kinase 4 (MARK4, Homo sapiens, UniProt Q96L34)
Residues used in one study (Q96L34 1-752): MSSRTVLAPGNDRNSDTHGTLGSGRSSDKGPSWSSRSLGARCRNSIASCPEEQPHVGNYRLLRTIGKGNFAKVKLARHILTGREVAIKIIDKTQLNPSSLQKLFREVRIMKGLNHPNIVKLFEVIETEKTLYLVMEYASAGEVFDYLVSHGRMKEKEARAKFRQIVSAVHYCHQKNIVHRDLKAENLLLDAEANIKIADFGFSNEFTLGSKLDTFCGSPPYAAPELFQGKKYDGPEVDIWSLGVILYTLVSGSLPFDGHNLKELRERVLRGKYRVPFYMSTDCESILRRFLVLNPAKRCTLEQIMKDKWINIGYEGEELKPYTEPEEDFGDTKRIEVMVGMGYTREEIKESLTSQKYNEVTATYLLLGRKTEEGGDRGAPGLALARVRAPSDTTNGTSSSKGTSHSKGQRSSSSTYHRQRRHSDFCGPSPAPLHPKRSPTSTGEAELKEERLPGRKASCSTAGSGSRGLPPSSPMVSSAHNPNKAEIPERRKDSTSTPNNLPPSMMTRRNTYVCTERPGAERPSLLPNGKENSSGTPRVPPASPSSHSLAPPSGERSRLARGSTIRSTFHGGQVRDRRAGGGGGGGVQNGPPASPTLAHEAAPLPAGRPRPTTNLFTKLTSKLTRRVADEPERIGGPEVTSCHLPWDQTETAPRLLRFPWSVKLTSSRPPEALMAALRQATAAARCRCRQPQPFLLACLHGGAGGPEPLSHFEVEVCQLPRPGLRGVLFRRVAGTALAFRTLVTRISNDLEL

| read-out | technique | concentration | remaining binding | SMILES |
| --- | --- | --- | --- | --- |
| cell-free assay | competition with immobilised ligand | 5 µM | 80% | FC(F)(F)Oc1cccc(-c2cnc3ccc(-c4ccncc4)nn23)c1 |
| binding | competition with immobilised ligand | 1 µM | 23% | O=C(c1ccc(Nc2ncc(Cl)c(-c3ccc(Cl)s3)n2)cc1)N1CCC(N2CCCC2)CC1 |
| binding |  | 1 µM | 100% | N[C@H]1CCN(c2nccc(-c3cnn4ncccc34)n2)C1 |
| cell-free assay | competition with immobilised ligand | 1 µM | 100% | CC(=O)Nc1c(C(C)=O)c(=O)n(C)c2nc(-c3ccc(Cl)cc3Cl)c(-c3ccc(Cl)cc3)cc12 |
| binding | competition with immobilised ligand | 1 µM | 100% | O=C(Nc1c[nH]nc1C(=O)NC1CCNCC1)c1cc(F)cc(F)c1 |
| cell-free assay | competition with immobilised ligand | 1 µM | 100% | O=C1CCc2cc(Nc3cc(OC4CCOCC4)c([N+](=O)[O-])cc3Cl)ccc2N1 |
| binding |  | 1 µM | 100% | F[C@@H]1CCN(c2nccc(-c3cnn4ncccc34)n2)C1 |
| binding | competition with immobilised ligand | 1 µM | 60% | O=C(NCCCN1CCOCC1)c1ccc(Nc2nccc(-c3cc4ccccc4s3)n2)cc1 |
| binding | competition with immobilised ligand | 10 µM | 80% | c1cncc(-c2cccc(Nc3nccc(NC4CCCCC4)n3)c2)c1 |
| cell-free assay | competition with immobilised ligand | 1 µM | 99% | COc1ccc2c(O[C@@H]3C[C@H]4C(=O)N[C@]5(C(=O)O)CC5/C=C\CCCCC[C@H](NC(=O)OC5CCCC5)C(=O)N4C3)cc(-c3csc(NC(=O)C(C)C)n3)nc2c1C (some centres unmarked) |
| binding |  | 1 µM | 100% | CN(C)c1ncc(F)c(-c2cnn3ncccc23)n1 |
| binding | competition with immobilised ligand | 1 µM | 35% | Cc1cnc(Nc2ccc(C(=O)N3CCC(N4CCCC4)CC3)cc2)nc1-c1cc2ccccc2s1 |
| binding |  | 1 µM | 100% | COc1ccnn2ncc(-c3ccnc(N(C)C)n3)c12 |
| cell-free assay | competition with immobilised ligand | 1 µM | 100% | O=C(O)c1cc(-c2ccc(C3CCNCC3)cc2)c2ccc(-c3ccc(C(F)(F)F)cc3)cc2c1 |
| binding | competition with immobilised ligand | 1 µM | 86% | COc1cnc(Nc2cccc(S(N)(=O)=O)c2)nc1N1CCN(c2ccccc2)CC1 |
| cell-free assay | competition with immobilised ligand | 1 µM | 97% | CCCOc1ccc([C@H]2[C@H](C(=O)O)[C@@H](c3ccc4c(c3)OCO4)CN2CC(=O)Nc2c(CC)cccc2CC)cc1 |
| binding |  | 1 µM | 91% | Cc1cnn2ncc(-c3ccnc(N(C)C)n3)c2c1 |
| binding | competition with immobilised ligand | 1 µM | 88% | CCN1CCN(Cc2ccc(C(=O)Nc3ccc(C)c(Oc4ccc5c(c4)CC(=O)N5)c3)cc2C(F)(F)F)CC1 |
| binding |  | 1 µM | 100% | CN(C)c1nccc(-c2cnn3ncccc23)n1 |
| cell-free assay | competition with immobilised ligand | 0.1 µM | 76% | Nc1c(C(=O)NCc2ccc(C(=O)NCCCC3CCCCC3)cc2)cnn1-c1ccccc1 |
